Laboratory results published in ChEMBL document CHEMBL4425096, “Synthesis and Biological Evaluation of 4-Anilino-quinazolines and -quinolines as Inhibitors of Breast Cancer Resistance Protein (ABCG2)” (J Med Chem, 2016).

Columns and labels:
[1] = molecular target: T1, Broad substrate specificity ATP-binding cassette transporter ABCG2 (Homo sapiens, UniProt Q9UNQ0); assay: Inhibition of c-terminal GFP-tagged human ABCG2 expressed in MDCK2 cells preincubated for 30 mins before Hoechst 33342 addition by Hoechst 33342 accumulation assay; format: cell-based
T1 sequence (Q9UNQ0 whole entry): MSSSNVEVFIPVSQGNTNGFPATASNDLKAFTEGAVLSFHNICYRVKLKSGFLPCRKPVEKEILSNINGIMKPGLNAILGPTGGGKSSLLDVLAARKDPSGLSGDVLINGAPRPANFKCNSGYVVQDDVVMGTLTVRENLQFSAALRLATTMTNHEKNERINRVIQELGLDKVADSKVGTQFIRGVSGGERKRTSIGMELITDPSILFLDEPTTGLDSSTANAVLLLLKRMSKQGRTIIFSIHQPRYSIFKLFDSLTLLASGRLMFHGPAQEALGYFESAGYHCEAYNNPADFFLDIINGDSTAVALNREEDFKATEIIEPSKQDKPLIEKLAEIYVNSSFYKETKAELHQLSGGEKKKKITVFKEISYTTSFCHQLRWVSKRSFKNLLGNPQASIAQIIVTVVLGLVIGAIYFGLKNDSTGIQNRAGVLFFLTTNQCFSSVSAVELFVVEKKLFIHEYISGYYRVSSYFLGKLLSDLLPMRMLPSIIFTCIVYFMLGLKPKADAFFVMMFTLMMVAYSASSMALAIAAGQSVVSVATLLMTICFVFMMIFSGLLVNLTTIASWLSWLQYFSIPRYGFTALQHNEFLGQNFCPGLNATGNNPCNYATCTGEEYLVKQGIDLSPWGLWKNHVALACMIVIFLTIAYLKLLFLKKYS
Procedure, shortened: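 MDCK II cells transfected with human ABCG2 fused C-terminally to GFP, washed in Krebs-HEPES buffer pH 7.0; ~30,000 cells/well, compound 30 min at 37 °C. 6 µM Hoechst 33342 solution added, fluorescence (ex 355/em 460 nm) every 60 s to 120 min. Final methanol ≤5%, DMSO ≤0.1%.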

[2] = molecular target: T1, Broad substrate specificity ATP-binding cassette transporter ABCG2; assay: Inhibition of c-terminal GFP-tagged human ABCG2 expressed in MDCK2 cells preincubated for 30 mins before Pheophorbide A addition by Pheophorbide A assay; format: cell-based
[3] = Intrinsic cytotoxicity against MDCK2 cells over-expressing human ABCG2 incubated for 72 hrs by MTT assay; format: ADME, cell-based, Canis lupus familiaris, MDCK-II; conditions: dog
Procedure, shortened: (§1)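 MDCK II cells incubated 72 h with compound dilutions, then MTT added; viability from formazan formation. […] Methanol (≤1.8%) and DMSO (≤1%) vehicle tested alone.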

[4] = Intrinsic cytotoxicity against parental MDCK2 cells incubated for 72 hrs by MTT assay; format: cell-based, Canis lupus familiaris, MDCK-II; conditions: dog; procedure, shortened: as §1
ABCG2 [5] = assay: Therapeutic index, ratio of GI50 for intrinsic cytotoxicity against MDCK2 cells over-expressing human ABCG2 top IC50 for inhibition of c-terminal GFP-tagged human ABCG2 expressed in MDCK2 cells; format: toxicity, cell-based; conditions: dog, read-out: RatioGI50
Procedure, shortened: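 Ratio of MTT GI50 (72 h, MDCK II) to IC50 from the Hoechst 33342 accumulation assay.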

ABCC1 = ABCC1 (Homo sapiens, UniProt P33527); assay: Inhibition of ABCC1 in human H69AR cells at 10 uM preincubated for 30 mins before calcein AM addition by calcein AM assay relative to CsA; format: cell-based; conditions: probe calcein AM
Procedure, shortened: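 H69AR cells (ABCC1-overexpressing) washed in Krebs-HEPES buffer pH 7.0; ~30,000 cells/well preincubated with compound 30 min at 37 °C, 5% CO2. Then 1.25 µM calcein AM solution added, fluorescence at ex 485/em 520 nm every 60 s for 60 min at 37 °C. Screened at 10 µM; activity expressed relative to cyclosporine A.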

[6] = molecular target: ATP-dependent translocase ABCB1 (Homo sapiens, UniProt P08183); assay: Inhibition of ABCB1 in human A2780adr cells preincubated for 30 mins before calcein AM addition by calcein AM assay; format: cell-based
Procedure, shortened: (§2)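 A2780adr cells (ABCB1-overexpressing, doxorubicin-selected one passage every 10 passages) washed three times in Krebs-HEPES buffer pH 7.0; ~30,000 cells/well with compound dilutions, 30 min at 37 °C, 5% CO2. Calcein AM added (1.25 µM solution), fluorescence (ex 485/em 520 nm) read every 60 s for 60 min at 37 °C. Single-point screen at 10 µM relative to cyclosporine A; IC50 from full curves.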

ABCB1 = ABCB1 (Homo sapiens, UniProt P08183); assay: Inhibition of ABCB1 in human A2780adr cells at 10 uM preincubated for 30 mins before calcein AM addition by calcein AM assay relative to CsA; format: cell-based; conditions: probe calcein AM; procedure, shortened: as §2
ABCG2 [7] = assay: Therapeutic index, ratio of GI50 for intrinsic cytotoxicity against MDCK2 cells over-expressing human ABCG2 top IC50 for inhibition of c-terminal GFP-tagged human ABCG2 expressed in MDCK2 cells relative to Ko143; format: toxicity, cell-based; conditions: dog, read-out: TI

Sequence of ATP-dependent translocase ABCB1 (P08183 whole entry): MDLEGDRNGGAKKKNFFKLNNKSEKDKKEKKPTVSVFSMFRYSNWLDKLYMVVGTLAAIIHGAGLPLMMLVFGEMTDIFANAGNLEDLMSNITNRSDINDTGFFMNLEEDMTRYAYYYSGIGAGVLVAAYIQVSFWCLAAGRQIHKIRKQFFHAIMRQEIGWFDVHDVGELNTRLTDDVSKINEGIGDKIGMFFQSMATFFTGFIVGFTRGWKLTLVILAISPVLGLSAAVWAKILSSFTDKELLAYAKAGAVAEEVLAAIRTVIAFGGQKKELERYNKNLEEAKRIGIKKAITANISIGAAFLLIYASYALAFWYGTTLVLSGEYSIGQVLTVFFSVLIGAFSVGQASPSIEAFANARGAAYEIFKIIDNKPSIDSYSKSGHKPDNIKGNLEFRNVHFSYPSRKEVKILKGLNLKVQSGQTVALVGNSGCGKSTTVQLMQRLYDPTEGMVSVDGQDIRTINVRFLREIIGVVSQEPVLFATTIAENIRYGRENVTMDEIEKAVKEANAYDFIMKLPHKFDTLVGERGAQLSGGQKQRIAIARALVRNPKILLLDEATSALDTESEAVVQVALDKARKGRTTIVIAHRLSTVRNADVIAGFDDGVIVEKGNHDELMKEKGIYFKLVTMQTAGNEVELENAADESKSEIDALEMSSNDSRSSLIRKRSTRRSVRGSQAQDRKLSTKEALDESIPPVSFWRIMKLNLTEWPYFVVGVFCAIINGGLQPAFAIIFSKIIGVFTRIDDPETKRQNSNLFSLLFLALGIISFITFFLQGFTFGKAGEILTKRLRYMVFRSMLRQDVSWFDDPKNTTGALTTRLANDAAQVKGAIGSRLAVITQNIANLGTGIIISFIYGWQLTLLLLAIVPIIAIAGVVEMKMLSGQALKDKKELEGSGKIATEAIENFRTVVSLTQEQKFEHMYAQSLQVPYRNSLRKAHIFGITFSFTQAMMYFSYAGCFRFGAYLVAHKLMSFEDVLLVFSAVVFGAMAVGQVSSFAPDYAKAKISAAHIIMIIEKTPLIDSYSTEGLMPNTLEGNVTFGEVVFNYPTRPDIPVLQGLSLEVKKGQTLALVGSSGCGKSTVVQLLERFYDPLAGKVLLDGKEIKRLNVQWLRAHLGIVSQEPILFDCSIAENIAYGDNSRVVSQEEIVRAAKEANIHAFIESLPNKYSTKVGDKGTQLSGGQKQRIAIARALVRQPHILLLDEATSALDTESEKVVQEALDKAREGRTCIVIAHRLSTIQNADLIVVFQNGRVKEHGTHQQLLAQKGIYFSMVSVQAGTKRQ
Sequence of ABCB1 (P08183 whole entry): as above
Sequence of ABCC1 (P33527 whole entry): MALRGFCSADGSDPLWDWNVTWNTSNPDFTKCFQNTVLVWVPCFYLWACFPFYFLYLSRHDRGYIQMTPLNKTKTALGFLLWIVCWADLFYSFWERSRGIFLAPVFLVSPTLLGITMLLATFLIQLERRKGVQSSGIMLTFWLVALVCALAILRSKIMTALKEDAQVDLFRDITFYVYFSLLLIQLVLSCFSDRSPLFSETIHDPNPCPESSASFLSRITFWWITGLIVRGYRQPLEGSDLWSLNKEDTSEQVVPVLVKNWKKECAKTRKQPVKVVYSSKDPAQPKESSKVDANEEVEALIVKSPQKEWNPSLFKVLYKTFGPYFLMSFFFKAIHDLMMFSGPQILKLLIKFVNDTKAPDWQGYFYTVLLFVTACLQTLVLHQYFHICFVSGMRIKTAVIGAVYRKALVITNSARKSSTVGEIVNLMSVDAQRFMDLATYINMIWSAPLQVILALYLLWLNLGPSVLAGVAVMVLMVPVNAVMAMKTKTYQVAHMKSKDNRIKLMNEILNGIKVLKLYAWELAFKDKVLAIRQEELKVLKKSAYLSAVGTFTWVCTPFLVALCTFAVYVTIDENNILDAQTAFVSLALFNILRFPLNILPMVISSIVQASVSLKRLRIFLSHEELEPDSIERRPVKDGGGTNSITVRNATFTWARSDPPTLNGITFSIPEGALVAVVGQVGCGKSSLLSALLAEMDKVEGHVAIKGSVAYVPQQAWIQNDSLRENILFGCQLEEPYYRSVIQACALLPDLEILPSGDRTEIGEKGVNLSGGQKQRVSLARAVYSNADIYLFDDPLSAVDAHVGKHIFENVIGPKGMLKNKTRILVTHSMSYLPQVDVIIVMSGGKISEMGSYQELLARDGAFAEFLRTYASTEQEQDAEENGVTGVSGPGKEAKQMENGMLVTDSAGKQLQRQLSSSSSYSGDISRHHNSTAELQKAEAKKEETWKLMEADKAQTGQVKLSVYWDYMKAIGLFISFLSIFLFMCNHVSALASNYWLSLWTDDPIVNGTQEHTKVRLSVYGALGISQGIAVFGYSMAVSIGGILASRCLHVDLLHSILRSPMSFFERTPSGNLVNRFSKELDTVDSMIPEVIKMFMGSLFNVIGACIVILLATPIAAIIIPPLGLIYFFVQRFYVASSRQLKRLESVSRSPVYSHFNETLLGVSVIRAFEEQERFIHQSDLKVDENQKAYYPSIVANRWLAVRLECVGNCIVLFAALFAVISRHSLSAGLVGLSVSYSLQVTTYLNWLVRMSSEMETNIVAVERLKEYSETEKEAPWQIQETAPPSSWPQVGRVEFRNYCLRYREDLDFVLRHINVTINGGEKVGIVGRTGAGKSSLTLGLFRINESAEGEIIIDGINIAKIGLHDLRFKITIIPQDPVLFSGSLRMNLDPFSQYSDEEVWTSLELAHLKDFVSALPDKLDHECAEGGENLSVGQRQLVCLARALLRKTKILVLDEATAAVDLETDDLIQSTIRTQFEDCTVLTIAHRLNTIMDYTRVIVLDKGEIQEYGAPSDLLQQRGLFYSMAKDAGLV

Structure (SMILES)	IC50 [1]	IC50 [2]	GI50 at 72 h [3]	GI50 at 72 h [4]	selectivity ratio (ABCG2 [5])	also measured
CC(C)(C)c1ccc(Nc2nc(-c3ccccc3)nc3ccccc23)cc1	1060 nM	–	–	–	–	–
O=C(O)c1ccc(Nc2nc(-c3ccccc3)nc3ccccc23)cc1	6380 nM	–	–	–	–	inhibition at 10 µM (ABCC1): > 25%
Cc1cccc(Nc2nc(-c3ccccc3)nc3ccccc23)c1	1150 nM	–	12800 nM	24000 nM	11.1	IC50 [6]: 3000 nM; inhibition at 10 µM (ABCB1): > 25%
Fc1cccc(Nc2cc(-c3ccccc3)nc3ccccc23)c1	2130 nM	–	–	–	–	–
O=S(=O)(F)c1ccc(Nc2nc(-c3ccccc3)nc3ccccc23)cc1	556 nM	–	–	–	–	–
CSc1cccc(Nc2nc(-c3ccccc3)nc3ccccc23)c1	1190 nM	–	–	–	–	inhibition at 10 µM (ABCC1): > 25%
Fc1ccc(Nc2nc(-c3ccccc3)nc3ccccc23)cc1	1060 nM	–	29000 nM	25600 nM	27.4	–
Cc1ccc(Nc2nc(-c3ccccc3)nc3ccccc23)cc1	1480 nM	–	–	–	–	–
CSc1cccc(Nc2cc(-c3ccccc3)nc3ccccc23)c1	1900 nM	–	–	–	–	IC50 [6]: 1420 nM; inhibition at 10 µM (ABCB1): > 25%; inhibition at 10 µM (ABCC1): > 25%
COc1ccc2c3c([nH]c2c1)[C@H](CC(C)C)N1C(=O)[C@H](CCC(=O)OC(C)(C)C)NC(=O)[C@@H]1C3	–	–	11100 nM	10900 nM	–	–
CC(C)(C)c1cccc(Nc2nc(-c3ccccc3)nc3ccccc23)c1	1070 nM	–	–	–	–	–
CC(C)(C)OC(=O)c1ccc(Nc2nc(-c3ccccc3)nc3ccccc23)cc1	5650 nM	–	–	–	–	–
CC(=O)Nc1cccc(Nc2cc(-c3ccccc3)nc3ccccc23)c1	1630 nM	–	–	–	–	IC50 [6]: 660 nM; inhibition at 10 µM (ABCB1): > 25%; inhibition at 10 µM (ABCC1): > 25%
Cc1cc(Nc2nc(-c3ccccc3)nc3ccccc23)ccc1I	1460 nM	–	–	–	–	–

More lines, main results first:

IC50 [1]	IC50 [2]	Structure (SMILES)	GI50 at 72 h [3]	GI50 at 72 h [4]	selectivity ratio (ABCG2 [5])	also measured
69.9 nM	84.5 nM	N#Cc1ccc(Nc2nc(-c3ccccc3)nc3ccccc23)cc1	7960 nM	16600 nM	113	–
830 nM	–	Clc1ccc(Nc2nc(-c3ccccc3)nc3ccccc23)cc1	6750 nM	14800 nM	8.13	–
152 nM	–	COc1ccc(Nc2nc(-c3ccccc3)nc3ccccc23)cc1OC	22500 nM	17000 nM	148	IC50 [6]: 1860 nM; inhibition at 10 µM (ABCB1): > 25%
791 nM	–	Ic1cccc(Nc2nc(-c3ccccc3)nc3ccccc23)c1	4750 nM	16600 nM	–	–
612 nM	–	Ic1ccc(Nc2nc(-c3ccccc3)nc3ccccc23)cc1	9250 nM	8850 nM	15.1	–
704 nM	741 nM	O=C(Nc1ccccc1C(=O)Nc1ccc(CCN2CCc3ccccc3C2)cc1)c1cnc2ccccc2c1	–	–	–	–
944 nM	–	COC(=O)c1ccc(Nc2nc(-c3ccccc3)nc3ccccc23)cc1	–	–	–	inhibition at 10 µM (ABCC1): > 25%
872 nM	689 nM	COc1ccc(Nc2nc(-c3ccccc3)nc3ccccc23)cc1F	–	–	–	–
204 nM	304 nM	Oc1ccc(Nc2nc(-c3ccccc3)nc3ccccc23)cc1	12200 nM	26900 nM	59.8	–
951 nM	–	COc1cccc(Nc2cc(-c3ccccc3)nc3ccccc23)c1	–	–	–	IC50 [6]: 2780 nM; inhibition at 10 µM (ABCB1): > 25%
672 nM	513 nM	C#Cc1cccc(Nc2nc(-c3ccccc3)nc3ccccc23)c1	–	–	–	–
278 nM	224 nM	CC(=O)Nc1cccc(Nc2nc(-c3ccccc3)nc3ccccc23)c1	12900 nM	30900 nM	46.4	–
80 nM	113 nM	O=[N+]([O-])c1cc(Nc2nc(-c3ccccc3)nc3ccccc23)ccc1O	52400 nM	152000 nM	655	selectivity ratio (ABCG2 [7]): 13
355 nM	405 nM	Fc1cccc(Nc2nc(-c3ccccc3)nc3ccccc23)c1	17200 nM	27500 nM	48.5	–
846 nM	–	N#Cc1ccc(Nc2cc(-c3ccccc3)nc3ccccc23)cc1	–	–	–	IC50 [6]: 4740 nM; inhibition at 10 µM (ABCB1): > 25%
289 nM	202 nM	COc1cc(Nc2nc(-c3ccccc3)nc3ccccc23)ccc1Br	–	–	–	–
